Measured values reported in ChEMBL document CHEMBL4414566, “Cytotoxicity and Anti-inflammatory Properties of Apigenin-Derived Isolaxifolin” (J Nat Prod, 2019).
Activity calls are given as the source filed them. The rule behind the calls is not given here.

Key:
[1] = test system: RAW264.7; assay: Antiinflammatory activity against LPS-activated mouse RAW264.7 cells assessed as reduction in IL6 mRNA expression at 3.1 uM preincubated with LPS for 24 hrs followed by compound addition and measured after 24 hrs by qRT-PCR analysis; type: functional, cell-based
Outline: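 RAW 264.7 cells (DMEM, 10% FBS, 37 °C, 5% CO2) seeded at 1 × 10^5/well and held 4 h. LPS 1.0 μg/mL was added for 24 h, then medium was replaced with test agent (0.8, 1.6, 3.1 μM or 2.3, 4.6, 9.2 μM) for 24 h. TNF-α and IL-6 transcripts were quantified by real-time qPCR against GAPDH. Triplicates, mean ± SD.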

[2] = test system: RAW264.7; assay: Antiinflammatory activity in mouse RAW264.7 cells assessed as reduction in LPS-induced IL6 production at 0.8 to 3.1 uM preincubated with LPS for 24 hrs followed by compound addition and measured after 24 hrs by ELISA; type: functional, cell-based
Outline: (§1)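 Murine RAW 264.7 macrophages, 1 × 10^5/well, 4 h settling, then LPS (1.0 μg/mL) for 24 h. Medium was swapped for test solutions (0.8–3.1 μM or 2.3–9.2 μM), or DXM 254.8 μM as positive control, for another 24 h. Secreted NO was measured by Griess assay; TNF-α and IL-6 by ELISA. Run in triplicate, mean ± SD.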

[3] = test system: RAW264.7; assay: Antiinflammatory activity in mouse RAW264.7 cells assessed as reduction in LPS-induced TNFalpha production at 0.8 to 3.1 uM preincubated with LPS for 24 hrs followed by compound addition and measured after 24 hrs by ELISA; type: functional, cell-based; outline: as §1
[4] = test system: MDA-MB-231; assay: Induction of apoptosis in human MDA-MB-231 cells assessed as late apoptotic cells at 17.3 uM incubated for 48 hrs by annexin V-FITC/PI based flow cytometric analysis (Rvb= 2.82%); type: functional
[5] = test system: MDA-MB-231; assay: Induction of apoptosis in human MDA-MB-231 cells assessed as early apoptotic cells at 17.3 uM incubated for 48 hrs by annexin V-FITC/PI based flow cytometric analysis (Rvb= 0.24%); type: functional
[6] = test system: MDA-MB-231; assay: Induction of apoptosis in human MDA-MB-231 cells assessed as late apoptotic cells at 12.4 uM incubated for 48 hrs by annexin V-FITC/PI based flow cytometric analysis (Rvb= 2.82%); type: functional
[7] = test system: MDA-MB-231; assay: Induction of apoptosis in human MDA-MB-231 cells assessed as viable cells at 8.6 uM incubated for 48 hrs by annexin V-FITC/PI based flow cytometric analysis (Rvb= 96.21%); type: functional; conditions: MDA-MB-231, 48 h, read-out: Activity
[8] = test system: MDA-MB-231; assay: Induction of cell cycle arrest in human MDA-MB-231 cells assessed as accumulation of cells at S phase at 17.3 uM incubated for 48 hrs by PI/RNase staining based flow cytometric analysis (reference value: 39.2%); type: functional
Outline: (§2)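 Cell-cycle analysis: MDA-MB-231 cells were preincubated 24 h, then treated with 8.6, 12.4 or 17.3 μM for 48 h. Cells were pelleted, fixed in 75% ethanol at −20 °C overnight, and stained with PI/RNase for 15 min in the dark at ambient temperature. About 10 000 cells per well were analyzed by flow cytometry for DNA content.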

[9] = test system: MDA-MB-231; assay: Induction of cell cycle arrest in human MDA-MB-231 cells assessed as accumulation of cells at S phase at 12.4 uM incubated for 48 hrs by PI/RNase staining based flow cytometric analysis (reference value: 39.2%); type: functional; outline: as §2
[10] = test system: MDA-MB-231; assay: Induction of cell cycle arrest in human MDA-MB-231 cells assessed as accumulation of cells at G2/M phase at 8.6 uM incubated for 48 hrs by PI/RNase staining based flow cytometric analysis (reference value: 10.4%); type: functional; outline: as §2
[11] = test system: MDA-MB-231; assay: Induction of cell cycle arrest in human MDA-MB-231 cells assessed as accumulation of cells at G0/G1 phase at 8.6 uM incubated for 48 hrs by PI/RNase staining based flow cytometric analysis (reference value: 50.4%); type: functional; outline: as §2
[12] = test system: HepG2; assay: Antiproliferative activity against human HepG2 cells assessed as cell viability at 24.7 uM incubated for 48 hrs by methylene blue assay relative to control; type: functional; conditions: HepG2, 48 h, read-out: Activity
Outline: (§3)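 MDA-MB-231, MCF-7, HepG2 and LNCaP cells were grown in DMEM; HCT-116 and LO-2 in RPMI-1640; all with 10% FBS at 37 °C, 5% CO2. Cells seeded at 1.5 × 10^5 cells/mL and incubated overnight (~12 h), then exposed to 6.2–30.9 μM or 23.1–185.0 μM (final DMSO <0.1%) for 48 h. Read by methylene blue staining; viability = Abs treated/Abs untreated × 100%, triplicate.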

[13] = test system: MDA-MB-231; assay: Antiproliferative activity against human MDA-MB-231 cells assessed as cell viability at 17.3 uM incubated for 48 hrs by methylene blue assay relative to control; type: functional; conditions: MDA-MB-231, 48 h, read-out: Activity; outline: as §3
[14] = test system: MDA-MB-231; assay: Induction of cell cycle arrest in human MDA-MB-231 cells assessed as increase in accumulation of cells at G0/G1 phase incubated for 48 hrs by PI/RNase staining based flow cytometric analysis; type: functional
Outline: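 Cells grown 24 h in DMEM/10% FBS at 37 °C, 5% CO2, then exposed 48 h to 8.6, 12.4 or 17.3 μM. Pelleted, fixed in 75% ethanol at −20 °C overnight, stained with PI-containing RNase 15 min in the dark at ambient temperature. About 10 000 cells per well analysed by flow cytometry. Triplicate, mean ± SD.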

[15] = test system: MDA-MB-231; assay: Induction of mitochondrial membrane potential loss in human MDA-MB-231 cells assessed as cell population with intact mitochondrial membrane potential by measuring red fluorescence at 8.6 uM incubated for 48 hrs by JC1 staining based flow cytometric analysis (reference value: 92.04%); type: functional
Outline: (§4)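 MDA-MB-231 cells in DMEM/10% FBS exposed 48 h to 0, 8.6, 12.4 or 17.3 μM. Harvested cells stained with JC-1 for 15 min in the dark, then analysed by flow cytometry. Excitation 488 nm; green emission read at 525 nm, red at 590 nm. Output given as percent green-to-red fluorescence intensity ratio. Triplicate, mean ± SD.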

[16] = test system: MDA-MB-231; assay: Induction of mitochondrial membrane potential loss in human MDA-MB-231 cells assessed as cell population with intact mitochondrial membrane potential by measuring red fluorescence at 12.4 uM incubated for 48 hrs by JC1 staining based flow cytometric analysis (reference value: 92.04%); type: functional; outline: as §4
[17] = test system: MDA-MB-231; assay: Induction of mitochondrial membrane potential loss in human MDA-MB-231 cells cell population with mitochondrial membrane potential collapse by measuring green fluorescence at 12.4 uM incubated for 48 hrs by JC1 staining based flow cytometric analysis (reference value: 7.96%); type: functional; outline: as §4
[18] = test system: MDA-MB-231; assay: Induction of mitochondrial membrane potential loss in human MDA-MB-231 cells assessed as cell population with intact mitochondrial membrane potential by measuring red fluorescence at 17.3 uM incubated for 48 hrs by JC1 staining based flow cytometric analysis (reference value: 92.04%); type: functional; outline: as §4
[19] = test system: MDA-MB-231; assay: Induction of mitochondrial membrane potential loss in human MDA-MB-231 cells cell population with mitochondrial membrane potential collapse by measuring green fluorescence at 17.3 uM incubated for 48 hrs by JC1 staining based flow cytometric analysis (reference value: 7.96%); type: functional; outline: as §4

For `CC(C)=CCc1c2c(c(O)c3c(=O)cc(-c4ccc(O)cc4)oc13)C=CC(C)(C)O2` [LAXIFOLIN], the Activity [1] was “Active”, the Activity [2] was “Active” and the Activity [3] was “Active”. It also gave an Activity [4] of 24.55%, an Activity [5] of 0.96% and an Activity [6] of 12.89%. It also gave a viability at 8.6 µM [7] of 88.3%, an Activity [8] of 26.8% and an Activity [9] of 28.2%. The Activity [10] was 11%, the Activity [11] was 59.5% and the viability at 24.7 µM [12] was 20%. For the same compound, the viability at 17.3 µM [13] was 20%, the Activity [14] was “Dose-dependent effect” and the Activity [15] was 83.51%. It also gave an Activity [16] of 84.3%, an Activity [17] of 15.7% and an Activity [18] of 73.25%. It also gave an Activity [19] of 26.75%.
